Experimental findings from ChEMBL document CHEMBL3244007, “Resolution of antimalarial agents via complex formation with alpha-(2,4,5,7-tetranitro-9-fluorenylideneaminooxy) propionic acid” (J Med Chem, 1978) are described below.

Active and inactive are the calls of the source. The calls are words filed in the database; no cut-off is given here.

Series [1] deals with Plasmodium berghei. Nature of the series: Antimalarial activity against Plasmodium berghei infected in mouse assessed as change in mean survival time at 40 mg/kg (reference value: 6.2 +/- 0.5 days). Type of series: functional.
In series [2] the test system is Plasmodium berghei. Nature of the series: Antimalarial activity against Plasmodium berghei infected in mouse assessed as change in mean survival time at 160 mg/kg (reference value: 6.2 +/- 0.5 days). Type of series: functional.
In series [3] the test system is Plasmodium berghei. Nature of the series: Antimalarial activity against Plasmodium berghei infected in mouse assessed as change in mean survival time at 20 mg/kg (reference value: 6.2 +/- 0.5 days). It is filed as functional.
For series [4], the system named is Plasmodium berghei. The experiment in a line: Antimalarial activity against Plasmodium berghei infected in mouse assessed as change in mean survival time at 320 mg/kg (reference value: 6.2 +/- 0.5 days). Type of series: functional.
In series [5] the test system is Plasmodium berghei. Nature of the series: Antimalarial activity against Plasmodium berghei infected in mouse assessed as change in mean survival time at 80 mg/kg (reference value: 6.2 +/- 0.5 days). Type of series: functional.
For series [6], the system named is Plasmodium berghei. The experiment in a line: Antimalarial activity against Plasmodium berghei infected in mouse assessed as change in mean survival time at 2.5 mg/kg (reference value: 6.2 +/- 0.5 days). Type of series: functional.
For series [7], the system named is Plasmodium berghei. The experiment in a line: Antimalarial activity against Plasmodium berghei infected in mouse assessed as change in mean survival time at 10 mg/kg (reference value: 6.2 +/- 0.5 days). Type of series: functional.
Series [8] has as its system Plasmodium berghei. The experiment in a line: Antimalarial activity against Plasmodium berghei infected in mouse assessed as change in mean survival time at 5 mg/kg (reference value: 6.2 +/- 0.5 days). It is filed as functional.
The subject of series [9] is Plasmodium berghei. Nature of the series: Antimalarial activity against Plasmodium berghei infected in mouse assessed as change in mean survival time at 1.25 mg/kg (reference value: 6.2 +/- 0.5 days). It is filed as functional.
Series [10] deals with Plasmodium cynomolgi. The experiment in a line: Antimalarial activity against Plasmodium cynomolgi infected in rhesus monkey assessed as cured animal at 0.5 mg/kg qd for 7 days measured after 105 days in presence of chloroquine. Type of series: functional, organism-based. More on the design: dose 0.5 mg/kg. In short, it runs like this: (§1)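 Test compounds were given as phosphate salts, with doses expressed as free base, once daily for 7 days together with chloroquine at 2.5 mg per kg body weight. An animal was scored as cured when thick blood films stayed parasite-negative for 105 days or more after the last dose.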

Series [11] concerns Plasmodium cynomolgi. Nature of the series: Antimalarial activity against Plasmodium cynomolgi infected in rhesus monkey assessed as cured animal at 0.75 mg/kg qd for 7 days measured after 105 days in presence of chloroquine. It is filed as functional, organism-based. More on the design: dose 0.75 mg/kg. In outline: as §1
Series [12] concerns Plasmodium cynomolgi. The experiment in a line: Antimalarial activity against Plasmodium cynomolgi infected in rhesus monkey assessed as cured animal at 0.375 mg/kg qd for 7 days measured after 105 days in presence of chloroquine. Type of series: functional, organism-based. More on the design: dose 0.375 mg/kg. In outline:
as §1

Series [13] concerns Plasmodium berghei. The experiment in a line: Antimalarial activity against Plasmodium berghei infected in mouse assessed as change in mean survival time at 640 mg/kg (reference value: 6.2 +/- 0.5 days). Type of series: functional.
The test system of series [14] is Mus musculus. The experiment in a line: Toxicity in mouse infected with Plasmodium berghei assessed as mortality at 160 mg/kg after 2 to 5 days. It is filed as organism-based. Set-up: dose 160 mg/kg. The conditions noted are these: in vivo.
Series [15] concerns Mus musculus. The experiment in a line: Toxicity in mouse infected with Plasmodium berghei assessed as mortality at 320 mg/kg after 2 to 5 days. Type of series: organism-based. Set-up: dose 320 mg/kg. The conditions noted are these: in vivo.
Series [16] concerns Mus musculus. Nature of the series: Toxicity in mouse infected with Plasmodium berghei assessed as mortality at 640 mg/kg after 2 to 5 days. Type of series: organism-based. Set-up: dose 640 mg/kg. The note with it: in vivo.
In series [17] the test system is Plasmodium cynomolgi. The experiment in a line: Antimalarial activity against Plasmodium cynomolgi infected in rhesus monkey assessed as relapse time at 0.375 mg/kg qd for 7 days in presence of chloroquine. It is filed as functional.
Series [18] concerns Plasmodium cynomolgi. The experiment in a line: Antimalarial activity against Plasmodium cynomolgi infected in rhesus monkey assessed as relapse time at 0.5 mg/kg qd for 7 days in presence of chloroquine. Type of series: functional.
In series [19] the test system is Rhesus monkey. Nature of the series: Toxicity in rhesus monkey at 0.375 to 0.75 mg/kg. It is filed as organism-based, Macaca mulatta. Set-up: dose 0.375-0.75 mg/kg. The note with it: in vivo.

`CCCCCCCN(CCCCCCC)CC(O)c1cc2ccccc2c2cc(Br)ccc12` (racemic): the MST in series [1] (40 mg/kg) was 6.9 days; in series [2] (160 mg/kg) it was 15.3 days; in series [3], 2.9 days; in series [4] (320 mg/kg), 25.9 days; in [5] (80 mg/kg), 11.3 days.
For the molecule `Nc1nc(N)c2c(n1)CCC(S(=O)(=O)c1ccc3ccccc3c1)C2` (racemic), the MST in [6] was determined as 7.5 days; in series [7], 11.9 days; in [8], 10.7 days; in [9] it was 4.9 days.
On to `CCCCN(CCCC)CC(O)c1cc(-c2ccc(Cl)c(Cl)c2)nc2c(Cl)cc(Cl)cc12` (racemic), for which the MST in [6] stood at 4.1 days; in series [1] (40 mg/kg), 11.9 days; in series [7] it was 10.7 days; in [8] it was 6.1 days; in [9], 0.3 days; in series [3] it was 14.9 days. For the same molecule, the MST in series [5] (80 mg/kg) came to 22.9 days.
`CCCCN(CCCC)CC(O)c1cc(-c2ccc(C(F)(F)F)cc2)nc(-c2ccc(C(F)(F)F)cc2)c1` (racemic): the MST in series [7] amounted to 5.5 days; in [3], 8.6 days.
With `COc1cc(NC(C)CCCN)c2ncccc2c1` (racemic), the result in series [10] and in [11] was Active. The outcome in series [12] was inactive.
Consider `CCCCN(CCCC)CCC(O)c1cc2c(Cl)cc(Cl)cc2c2cc(C(F)(F)F)ccc12` (racemic) [HALOFANTRINE], for which the MST was found to be 14.9 days in [7] and 9.3 days in series [8].
With `CCCCCCCN(CCCCCCC)CC(O)c1cc2ccccc2c2cc(Br)ccc12` (single isomer, unassigned; (+)), the MST in series [13] was determined as 14.9 days; in series [1] (40 mg/kg) it was 1.7 days; in series [2] (160 mg/kg), 6.7 days; in [3], 0.5 days; in series [4] (320 mg/kg), 9.3 days; in series [5] (80 mg/kg), 4.1 days.
`Nc1nc(N)c2c(n1)CCC(S(=O)(=O)c1ccc3ccccc3c1)C2` (single isomer, unassigned; (+)): the MST in [1] was determined as 1.7 days; in [2], 6.9 days; in series [3] it was 0.3 days; in series [4], 9.1 days; in [5], 4.5 days.
With `CCCCN(CCCC)CC(O)c1cc(-c2ccc(Cl)c(Cl)c2)nc2c(Cl)cc(Cl)cc12` (single isomer, unassigned; (+)), the MST in series [6] amounted to 0.5 days; in [1] (40 mg/kg) it was 11.8 days; in [7], 6.9 days; in series [8], 3.5 days; in series [9], 0.5 days; in [3], 10 days.
Regarding `Nc1nc(N)c2c(n1)CCC(S(=O)(=O)c1ccc3ccccc3c1)C2` (single isomer, unassigned; (-)), the Activity result in series [14], in [15] and in series [16] was “Toxic” in each case. For the same molecule, the MST in series [6] is 3.1 days; in series [7], 7.1 days; in [8] it was 4.9 days; in series [9], 1.3 days; in series [3], 11.3 days.
On to `CCCCN(CCCC)CC(O)c1cc(-c2ccc(Cl)c(Cl)c2)nc2c(Cl)cc(Cl)cc12` (single isomer, unassigned; (-)), for which the MST in series [1] (40 mg/kg) came to 7.8 days; in [2], 12.8 days; in series [3], 3.8 days; in series [5] (80 mg/kg), 9 days.
In the case of `CCCCN(CCCC)CC(O)c1cc(-c2ccc(C(F)(F)F)cc2)nc(-c2ccc(C(F)(F)F)cc2)c1` (single isomer, unassigned; (-)), the MST came out at 10.5 days in [1] (40 mg/kg); 1.3 days in [7]; 19.9 days in [2]; 3.1 days in [3]; 13.1 days in series [5] (80 mg/kg).
For the molecule `COc1cc(NC(C)CCCN)c2ncccc2c1` (single isomer, unassigned; (-)), the outcome in series [11] was Active.
On to `COc1cc(NC(C)CCCN)c2ncccc2c1.O=P(O)(O)O.O=P(O)(O)O` (single isomer, unassigned; (-)) [PRIMAQUINE PHOSPHATE], for which the results for the Time in series [17] and in series [18] were 11 days and 16 days, respectively.
On to `CCCCN(CCCC)CC(O)c1cc(-c2ccc(C(F)(F)F)cc2)nc(-c2ccc(C(F)(F)F)cc2)c1` (stereo in doubt; (+)-2), for which the MST in [1] (40 mg/kg) turned out to be 18.1 days; in series [7], 3.9 days; in series [3], 10.7 days; in [5] (80 mg/kg), 25.6 days.
In the case of `COc1cc(NC(C)CCCN)c2ncccc2c1` (stereo in doubt; (+)-5), the outcome in [11] was Active.
With `COc1cc(NC(C)CCCN)c2ncccc2c1.O=P(O)(O)O.O=P(O)(O)O` (stereo in doubt; (+)-5) [PRIMAQUINE PHOSPHATE], the Time in [17] amounted to 10 days; in series [18], 28 days. Besides, the Activity entry in series [19] was “Toxic”.
`CCCCN(CCCC)CCC(O)c1cc2c(Cl)cc(Cl)cc2c2cc(C(F)(F)F)ccc12` (stereo in doubt; (+)-8) [HALOFANTRINE]: the MST in series [6] was found to be 3.1 days; in [1] (40 mg/kg) it was 14.5 days; in [7], 10.3 days; in series [8] it was 7.5 days; in series [9], 0.5 days; in series [3], 11.1 days. Besides, the MST in series [5] (80 mg/kg) was determined as 16.9 days.
Turning to `CCCCCCCN(CCCCCCC)CC(O)c1cc2ccccc2c2cc(Br)ccc12` (stereo in doubt; (-)-3), the MST in [13] was 11.1 days; in series [1] (40 mg/kg), 2.1 days; in [2] (160 mg/kg) it was 5.3 days; in series [3], 0.3 days; in series [4] (320 mg/kg), 6.1 days; in [5] (80 mg/kg), 3.9 days.
Take `CCCCN(CCCC)CCC(O)c1cc2c(Cl)cc(Cl)cc2c2cc(C(F)(F)F)ccc12` (stereo in doubt; (-)-8) [HALOFANTRINE]: the MST was determined as 0.3 days in [6]; 12.5 days in series [1] (40 mg/kg); 5.1 days in series [7]; 1.5 days in series [8]; 0.1 days in series [9]; 8.9 days in series [3]. Moreover, in [5] (80 mg/kg), the MST is 13.2 days.
